Assay results reported in ChEMBL document CHEMBL4049410, “Novel benzimidazolyl tetrahydroprotoberberines: Design, synthesis, antimicrobial evaluation and multi-targeting exploration” (2017).
In brackets after ≈: the same amount, converted by molar mass. Activity calls are given as the source filed them. The calls are words filed in the database; no cut-off is given here.

Key:
Staphylococcus aureus [1] = test: Antibacterial activity against methicillin-resistant Staphylococcus aureus N315 after 24 hrs by two-fold serial dilution assay; format: functional
Bacillus subtilis = test: Antibacterial activity against Bacillus subtilis after 24 hrs by two-fold serial dilution assay; format: functional
Procedure, shortened: (§1)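 Twofold serial broth dilution following NCCLS guidance, with Chloromycin, Norfloxacin and Fluconazole as positive controls. MIC in μM is the lowest concentration giving complete inhibition of visible bacterial or fungal growth.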

Micrococcus luteus = test: Antibacterial activity against Micrococcus luteus ATCC 4698 after 24 hrs by two-fold serial dilution assay; format: functional, NCTC 2665; procedure, shortened: as §1
Staphylococcus aureus [2] = test: Antibacterial activity against Staphylococcus aureus ATCC 25923 after 24 hrs by two-fold serial dilution assay; format: functional; procedure, shortened: as §1
Escherichia coli [3] = test: Antibacterial activity against Escherichia coli JM109 after 24 hrs by two-fold serial dilution assay; format: functional; procedure, shortened: as §1
Escherichia coli [4] = test: Antibacterial activity against Escherichia coli DH52 after 24 hrs by two-fold serial dilution assay; format: functional; procedure, shortened: as §1
Shigella dysenteriae = test: Antibacterial activity against Shigella dysenteriae after 24 hrs by two-fold serial dilution assay; format: functional
Pseudomonas aeruginosa = test: Antibacterial activity against Pseudomonas aeruginosa after 24 hrs by two-fold serial dilution assay; format: functional; procedure, shortened: as §1
Salmonella typhi = test: Antibacterial activity against Bacillus typhi after 24 hrs by two-fold serial dilution assay; format: functional, Salmonella enterica subsp. enterica serovar Typhi
Proteus vulgaris = test: Antibacterial activity against Bacillus proteus ATCC 13315 after 24 hrs by two-fold serial dilution assay; format: functional; procedure, shortened: as §1
Pichia norvegensis = test: Antifungal activity against Candida mycoderma after 24 hrs by two-fold serial dilution assay; format: functional; procedure, shortened: as §1
Cyberlindnera jadinii = test: Antifungal activity against Candida utilis after 24 hrs by two-fold serial dilution assay; format: functional; procedure, shortened: as §1
Saccharomyces cerevisiae = test: Antifungal activity against Saccharomyces cerevisiae after 24 hrs by two-fold serial dilution assay; format: functional; procedure, shortened: as §1
Aspergillus flavus = test: Antifungal activity against Aspergillus flavus after 24 hrs by two-fold serial dilution assay; format: functional; procedure, shortened: as §1
Candida albicans = test: Antifungal activity against Candida albicans ATCC 76615 after 24 hrs by two-fold serial dilution assay; format: functional; procedure, shortened: as §1
Staphylococcus aureus [5] = test: Antibacterial activity against methicillin-resistant Staphylococcus aureus N315 after 15 serial passages by two-fold serial dilution assay; format: functional
Procedure, shortened: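 Resistance-development test in MRSA. Cultures were propagated with fresh medium and serially diluted test agent, and the MIC was redetermined every 24 h. Parallel cultures were exposed to 2-fold dilutions of Chloromycin and Norfloxacin as positive controls. MIC was the lowest concentration giving complete growth inhibition.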

[6] = Binding affinity to DNA (unknown origin) assessed as hyperchromic effect up to 1.4 x 10^-5mol/L by UV-Visible absorption spectroscopy
Procedure, shortened: (§2)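 Calf thymus DNA is held at a fixed concentration, quantified by A260 (ε260 = 6600 L mol⁻¹ cm⁻¹, per phosphate) and checked for A260/A280 > 1.8. It is titrated with increasing compound in Tris-HCl pH 7.4 at 290 K. UV-vis spectra are recorded, following absorbance at 260 nm. The binding constant K is derived from a linear fit (R, SD reported).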

[7] = Binding affinity to DNA (unknown origin) by UV-Visible absorption spectroscopy; procedure, shortened: as §2
Bos taurus [8] = organism: Bos taurus; test: Inhibition of neutral red binding to calf thymus DNA up to 1.4 x 10^-5mol/L by UV-Visible absorption spectroscopy
Bos taurus [9] = organism: Bos taurus; test: Induction of calf thymus DNA intercalation assessed as protection of compound quenching from iodide ion by fluorescence assay (reference value: 104.52 L/mol)
Escherichia coli [10] = test: Induction of Escherichia coli pBR322 DNA cleavage assessed as conversion of covalently closed circular DNA to open circular form and linear form of DNA by agarose gel electrophoresis method
Procedure, shortened: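 Supercoiled pBR322 plasmid is incubated with compound at 25, 50 and 75 μM alongside a DNA-only control at 37 °C, pH 7.0. Products are resolved by gel electrophoresis, scoring conversion of Form I to Form II (nicked) and Form III (linear).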

[11] = Staphylococcus aureus, N315, 24 h, read-out: MIC
[12] = Bacillus subtilis, 24 h, read-out: MIC
[13] = Micrococcus luteus, NCTC 2665, 24 h, read-out: MIC
[14] = Staphylococcus aureus, ATCC 25923, 24 h, read-out: MIC
[15] = Escherichia coli, JM109, 24 h, read-out: MIC
[16] = Escherichia coli, DH52, 24 h, read-out: MIC
[17] = Shigella dysenteriae, 24 h, read-out: MIC
[18] = Pseudomonas aeruginosa, 24 h, read-out: MIC
[19] = Salmonella enterica, 24 h, read-out: MIC
[20] = Proteus vulgaris, ATCC 13315, 24 h, read-out: MIC
[21] = Pichia norvegensis, 24 h, read-out: MIC
[22] = Williopsis jadinii, 24 h, read-out: MIC
[23] = Saccharomyces cerevisiae, 24 h, read-out: MIC
[24] = Aspergillus flavus, 24 h, read-out: MIC
[25] = Candida albicans, ATCC 76615, 24 h, read-out: MIC

SMILES | MIC (Staphylococcus aureus [1]; [11]) | MIC (Bacillus subtilis; [12]) | MIC (Micrococcus luteus; [13]) | MIC (Staphylococcus aureus [2]; [14]) | MIC (Escherichia coli [3]; [15]) | MIC (Escherichia coli [4]; [16]) | MIC (Shigella dysenteriae; [17]) | MIC (Pseudomonas aeruginosa; [18]) | MIC (Salmonella typhi; [19]) | MIC (Proteus vulgaris; [20]) | MIC (Pichia norvegensis; [21]) | MIC (Cyberlindnera jadinii; [22]) | MIC (Saccharomyces cerevisiae; [23]) | MIC (Aspergillus flavus; [24]) | MIC (Candida albicans; [25]) | also measured
COc1cc(-c2nc3cc(F)ccc3[nH]2)c2c(c1O)CN1CCc3cc4c(cc3C1C2)OCO4 (stereo unspecified) | 17.4 µM (≈ 7.99 µg/mL) | 4.4 µM (≈ 2.02 µg/mL) | 46.4 µM (≈ 21.3 µg/mL) | 58 µM (≈ 26.6 µg/mL) | 8.7 µM (≈ 4 µg/mL) | 23.2 µM (≈ 10.7 µg/mL) | 17.4 µM (≈ 7.99 µg/mL) | 11.6 µM (≈ 5.33 µg/mL) | 14.5 µM (≈ 6.66 µg/mL) | 69.6 µM (≈ 32 µg/mL) | 8.7 µM (≈ 4 µg/mL) | 14.5 µM (≈ 6.66 µg/mL) | 8.7 µM (≈ 4 µg/mL) | 58 µM (≈ 26.6 µg/mL) | 58 µM (≈ 26.6 µg/mL) | Activity (Staphylococcus aureus [5]): Active; Activity [6]: Active; K [7]: 2.87 ×10⁴ L/mol; inhibition (Bos taurus [8]): Active; KSV (Bos taurus [9]): 87.7 L/mol; Activity (Escherichia coli [10]): Dose-dependent effect
COc1cc(-c2nc3ccccc3n2Cc2ccc(Cl)cc2Cl)c2c(c1O)CN1CCc3cc4c(cc3C1C2)OCO4 (stereo unspecified) | 53.3 µM (≈ 32 µg/mL) | 11.1 µM (≈ 6.67 µg/mL) | 44.4 µM (≈ 26.7 µg/mL) | 22.2 µM (≈ 13.3 µg/mL) | 35.5 µM (≈ 21.3 µg/mL) | 107 µM (≈ 64 µg/mL) | 71.1 µM (≈ 42.7 µg/mL) | 88.8 µM (≈ 53.3 µg/mL) | 22.2 µM (≈ 13.3 µg/mL) | 17.7 µM (≈ 10.6 µg/mL) | 13.3 µM (≈ 7.99 µg/mL) | 22.2 µM (≈ 13.3 µg/mL) | 26.6 µM (≈ 16 µg/mL) | 71.1 µM (≈ 42.7 µg/mL) | 22.2 µM (≈ 13.3 µg/mL) | –
COc1cc(-c2nc3ccccc3n2Cc2cccc(Cl)c2)c2c(c1O)CN1CCc3cc4c(cc3C1C2)OCO4 (stereo unspecified) | 56.5 µM (≈ 32 µg/mL) | 47.1 µM (≈ 26.7 µg/mL) | 28.3 µM (≈ 16 µg/mL) | 23.6 µM (≈ 13.4 µg/mL) | 4.7 µM (≈ 2.66 µg/mL) | 75.4 µM (≈ 42.7 µg/mL) | 23.6 µM (≈ 13.4 µg/mL) | 28.3 µM (≈ 16 µg/mL) | 4.7 µM (≈ 2.66 µg/mL) | 47.1 µM (≈ 26.7 µg/mL) | 18.9 µM (≈ 10.7 µg/mL) | 9.4 µM (≈ 5.32 µg/mL) | 47.1 µM (≈ 26.7 µg/mL) | 18.9 µM (≈ 10.7 µg/mL) | 37.7 µM (≈ 21.3 µg/mL) | –
COc1cc(-c2nc3ccccc3n2CCCCCCn2c3ccccc3c3ccccc32)c2c(c1O)CN1CCc3cc4c(cc3C1C2)OCO4.Cl (stereo unspecified) | – | – | – | – | – | – | – | – | – | – | – | – | – | – | – | MIC (Staphylococcus aureus [1]): 586.7 µM; MIC (Bacillus subtilis): 704 µM; MIC (Micrococcus luteus): 293.3 µM; MIC (Staphylococcus aureus [2]): 146.7 µM; MIC (Escherichia coli [3]): 469.3 µM; MIC (Escherichia coli [4]): 88 µM; MIC (Shigella dysenteriae): 146.7 µM; MIC (Pseudomonas aeruginosa): 469.3 µM; MIC (Salmonella typhi): 73.3 µM; MIC (Proteus vulgaris): 88 µM; MIC (Pichia norvegensis): 352 µM; MIC (Cyberlindnera jadinii): 469.3 µM; MIC (Saccharomyces cerevisiae): 469.3 µM; MIC (Aspergillus flavus): 293.3 µM; MIC (Candida albicans): 176 µM
COc1cc(-c2nc3ccccc3n2Cc2ccc(Cl)c(Cl)c2)c2c(c1O)CN1CCc3cc4c(cc3C1C2)OCO4 (stereo unspecified) | 22.2 µM (≈ 13.3 µg/mL) | 22.2 µM (≈ 13.3 µg/mL) | 107 µM (≈ 64 µg/mL) | 35.5 µM (≈ 21.3 µg/mL) | 44.4 µM (≈ 26.7 µg/mL) | 44.4 µM (≈ 26.7 µg/mL) | 44.4 µM (≈ 26.7 µg/mL) | 35.5 µM (≈ 21.3 µg/mL) | 53.3 µM (≈ 32 µg/mL) | 22.2 µM (≈ 13.3 µg/mL) | 53.3 µM (≈ 32 µg/mL) | 44.4 µM (≈ 26.7 µg/mL) | 26.6 µM (≈ 16 µg/mL) | 88.8 µM (≈ 53.3 µg/mL) | 44.4 µM (≈ 26.7 µg/mL) | –
COc1cc(-c2nc3ccccc3[nH]2)c2c(c1O)CN1CCc3cc4c(cc3C1C2)OCO4 (stereo unspecified) | 121 µM (≈ 53.3 µg/mL) | 48.3 µM (≈ 21.3 µg/mL) | 242 µM (≈ 107 µg/mL) | 580 µM (≈ 256 µg/mL) | 60.4 µM (≈ 26.7 µg/mL) | 96.7 µM (≈ 42.7 µg/mL) | 96.7 µM (≈ 42.7 µg/mL) | 145 µM (≈ 64 µg/mL) | 48.3 µM (≈ 21.3 µg/mL) | 242 µM (≈ 107 µg/mL) | 60.4 µM (≈ 26.7 µg/mL) | 242 µM (≈ 107 µg/mL) | 48.3 µM (≈ 21.3 µg/mL) | 72.5 µM (≈ 32 µg/mL) | 483 µM (≈ 213 µg/mL) | –
CCCn1c(-c2cc(OC)c(O)c3c2CC2c4cc5c(cc4CCN2C3)OCO5)nc2ccccc21 (stereo unspecified) | 55.2 µM (≈ 26.7 µg/mL) | 110 µM (≈ 53.3 µg/mL) | 110 µM (≈ 53.3 µg/mL) | 44.1 µM (≈ 21.3 µg/mL) | 110 µM (≈ 53.3 µg/mL) | 110 µM (≈ 53.3 µg/mL) | 265 µM (≈ 128 µg/mL) | 66.2 µM (≈ 32 µg/mL) | 27.6 µM (≈ 13.3 µg/mL) | 22.1 µM (≈ 10.7 µg/mL) | 13.8 µM (≈ 6.67 µg/mL) | 27.6 µM (≈ 13.3 µg/mL) | 132 µM (≈ 64 µg/mL) | 66.2 µM (≈ 32 µg/mL) | 22.1 µM (≈ 10.7 µg/mL) | –
COc1cc(-c2nc3cc(Cl)ccc3[nH]2)c2c(c1O)CN1CCc3cc4c(cc3C1C2)OCO4 (stereo unspecified) | 1080 µM (≈ 512 µg/mL) | 717 µM (≈ 341 µg/mL) | 896 µM (≈ 427 µg/mL) | 1080 µM (≈ 512 µg/mL) | 896 µM (≈ 427 µg/mL) | 896 µM (≈ 427 µg/mL) | 1080 µM (≈ 512 µg/mL) | 359 µM (≈ 171 µg/mL) | 448 µM (≈ 213 µg/mL) | 896 µM (≈ 427 µg/mL) | 896 µM (≈ 427 µg/mL) | 717 µM (≈ 341 µg/mL) | 896 µM (≈ 427 µg/mL) | 1080 µM (≈ 512 µg/mL) | 896 µM (≈ 427 µg/mL) | –
